The structures appear in SMILES notation.

Consider four molecules from ChEMBL document CHEMBL1127367, “Antiproliferative properties of polyamine analogues: a structure-activity study” (J Med Chem, 1994).

Experiment [1] deals with T1, Ornithine decarboxylase (Mus musculus) (UniProt P00860).
T1 sequence (whole entry): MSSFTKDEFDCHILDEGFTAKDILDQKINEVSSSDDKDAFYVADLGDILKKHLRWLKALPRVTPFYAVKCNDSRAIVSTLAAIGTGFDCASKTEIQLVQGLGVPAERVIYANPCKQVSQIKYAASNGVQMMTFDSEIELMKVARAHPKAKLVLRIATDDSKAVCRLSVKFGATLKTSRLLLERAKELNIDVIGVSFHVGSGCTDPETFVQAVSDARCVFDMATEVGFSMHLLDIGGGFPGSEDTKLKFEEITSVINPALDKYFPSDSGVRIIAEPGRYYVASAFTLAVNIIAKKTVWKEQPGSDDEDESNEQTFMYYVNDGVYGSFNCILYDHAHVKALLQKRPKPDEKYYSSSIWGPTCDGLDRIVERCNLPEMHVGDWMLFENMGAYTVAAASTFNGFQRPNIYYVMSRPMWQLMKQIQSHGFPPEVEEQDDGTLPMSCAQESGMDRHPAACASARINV
In words: Inhibition of ornithine decarboxylase (ODC) activity. The format is functional. Set-up: concentration or dose not given beside the values.

Experiment [2] deals with L1210. Briefly: Compound was evaluated for its impact on putrescine (Put) levels after 48 hr at concentration 150 uM. The format is functional, Mus musculus. The gist of the method:
(§1)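 L1210 suspension cultures were grown in RPMI-1640 with 10% NuSerum, 2% HEPES-MOPS and 1 mM aminoguanidine (37 °C, 5% CO2). Log-phase cells were treated for 48 h, then washed twice in cold RPMI-1640 and pelleted. Pellets were extracted with 0.6 N perchloric acid, and supernatants were held at −20 °C until HPLC. Polyamine levels are given as % of untreated controls.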

Experiment [3] concerns L1210. Briefly: Compound was evaluated for its impact on spermidine levels after 48 hr at concentration 150 uM. Type of experiment: functional, Mus musculus. The gist of the method:
as §1

In experiment [4] the test system is L1210. Briefly: In vitro inhibition of L1210 growth after 48 hours. The format is functional, cell-based. The conditions noted are these: Mus musculus, L1210, 48 h. The gist of the method:
(§2)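 Log-phase L1210 cultures (0.5–1.0 × 10^5 cells/mL) treated with analogue diluted in sterile water and filter-sterilized. After 48 h, cells were reseeded and grown a further 48 h for the 96 h point. Cells counted by Coulter counter. % growth = (treated − inoculum)/(untreated − inoculum) × 100.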

Experiment [5] deals with L1210. Briefly: Compound level in L1210 cells after 48 hours of incubation at initial concentration of 30 uM is expressed as nmol/10e6 cells. Type of experiment: functional, Mus musculus. A digest of the protocol: (§3)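 Murine L1210 leukemia cells were kept in logarithmic growth as a suspension in RPMI-1640 with 10% NuSerum, 2% HEPES-MOPS buffer and 1 mM aminoguanidine, at 37 °C under 5% CO2. Log-phase cells were exposed to the analogue for 48 h. Intracellular analogue content is reported per 10^6 cells.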

The subject of experiment [6] is L1210. Briefly: Compound was evaluated for its impact on spermidine levels after 48 hr at concentration 30 uM. Type of experiment: functional, Mus musculus. The gist of the method:
as §1

Experiment [7] has as its target Spermidine/spermine N(1)-acetyltransferase (SAT) (Mus musculus) (UniProt Q6P8J2+P48026). Briefly: […] spermidine/spermine N1-Acetyltransferase (SSAT) activity. The format is functional. Set-up: concentration or dose not given beside the values.
Experiment [8] concerns L1210. Briefly: Inhibition of radiolabeled spermidine uptake into L1210 cells in vitro. The format is functional, cell-based, Mus musculus.
The test system of experiment [9] is L1210. Briefly: Compound was evaluated for its impact on putrescine (Put) levels after 48 hr at concentration 30 uM. The format is functional, Mus musculus. The gist of the method: as §1
For experiment [10], the system named is L1210. Briefly: Compound level in L1210 cells after 48 hours of incubation at initial concentration of 150 uM is expressed as nmol/10e6 cells. Type of experiment: functional, Mus musculus. A digest of the protocol: as §3
Experiment [11] concerns the target T2, S-adenosylmethionine decarboxylase proenzyme 1 (Mus musculus) (UniProt P0DMN7).
T2 sequence (whole entry): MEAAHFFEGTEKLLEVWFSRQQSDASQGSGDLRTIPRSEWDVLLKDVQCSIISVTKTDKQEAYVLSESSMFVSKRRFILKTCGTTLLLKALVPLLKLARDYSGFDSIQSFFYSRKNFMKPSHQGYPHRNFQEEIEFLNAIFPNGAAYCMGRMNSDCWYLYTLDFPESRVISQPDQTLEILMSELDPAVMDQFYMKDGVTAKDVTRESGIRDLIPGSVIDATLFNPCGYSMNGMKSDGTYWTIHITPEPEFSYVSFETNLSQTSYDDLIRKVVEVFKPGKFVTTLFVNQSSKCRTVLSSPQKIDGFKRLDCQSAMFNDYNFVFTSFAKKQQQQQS
In words: Inhibition of S-Adenosyl-methionine decarboxylase (AdoMetDC) activity. The format is functional. More on the design: concentration or dose not given beside the values.

For experiment [12], the system named is L1210. In words: Compound was evaluated for its impact on spermine levels after 48 hr at concentration 150 uM. Type of experiment: functional, Mus musculus. A digest of the protocol: (§4)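 Murine L1210 leukemia cells in log-phase suspension (RPMI-1640, 10% NuSerum, 2% HEPES-MOPS, 1 mM aminoguanidine, 37 °C, 5% CO2) exposed to analogue for 48 h. Cells washed twice in cold RPMI-1640, extracted with 0.6 N perchloric acid, and polyamines quantified by HPLC. Spermine is reported as % of untreated control.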

For experiment [13], the system named is L1210. Briefly: In vitro inhibition of L1210 growth after 96 hours. The settings on record: Mus musculus, L1210, 96 h. Type of experiment: functional, cell-based. The gist of the method:
as §2

In experiment [14] the test system is L1210. In words: Compound was evaluated for its impact on spermine levels after 48 hr at concentration 30 uM. Type of experiment: functional, Mus musculus. A digest of the protocol:
as §4

Experiment [15] relates to L1210. Briefly: Compound was evaluated for its impact on spermidine levels after 48 hr at concentration 20 uM. Type of experiment: functional, Mus musculus. A digest of the protocol:
as §1

Experiment [16] has as its system L1210. Briefly: Compound was evaluated for its impact on putrescine (Put) levels after 48 hr at concentration 20 uM. Type of experiment: functional, Mus musculus. The gist of the method: as §1
Experiment [17] concerns L1210. Briefly: Compound was evaluated for its impact on spermidine levels after 48 hr at concentration 100 uM. Type of experiment: functional, Mus musculus.
Experiment [18] relates to L1210. In words: Compound was evaluated for its impact on spermine […] levels after 48 hr at concentration 100 uM. Type of experiment: functional, Mus musculus. A digest of the protocol: as §1
The subject of experiment [19] is L1210. Briefly: Compound was evaluated for its impact on putrescine (Put) levels after 48 hr at concentration 100 uM. The format is functional, Mus musculus.
Experiment [20] concerns L1210. Briefly: Compound was evaluated for its impact on spermine […] levels after 48 hr at concentration 20 uM. The format is functional, Mus musculus. A digest of the protocol:
as §1

The subject of experiment [21] is L1210. In words: Compound was evaluated for its impact on spermidine levels after 48 hr at concentration 70 uM. The format is functional, Mus musculus. The gist of the method:
as §1

In experiment [22] the test system is L1210. In words: Compound was evaluated for its impact on spermidine levels after 48 hr at concentration 14 uM. The format is functional, Mus musculus. The gist of the method:
as §1

Experiment [23] deals with L1210. In words: Compound was evaluated for its impact on putrescine (Put) levels after 48 hr at concentration 70 uM. The format is functional, Mus musculus. The gist of the method:
as §1

In experiment [24] the test system is L1210. In words: Compound was evaluated for its impact on spermine levels after 48 hr at concentration 70 uM. Type of experiment: functional, Mus musculus. The gist of the method:
as §4

The subject of experiment [25] is L1210. Briefly: Compound level in L1210 cells after 48 hours of incubation at initial concentration of 14 uM is expressed as nmol/10e6 cells. The format is functional, Mus musculus. A digest of the protocol: as §3
Experiment [26] concerns L1210. In words: Compound was evaluated for its impact on putrescine (Put) levels after 48 hr at concentration 14 uM. The format is functional, Mus musculus. A digest of the protocol: as §1
Experiment [27] has as its system L1210. Briefly: Compound was evaluated for its impact on spermine levels after 48 hr at concentration 14 uM. Type of experiment: functional, Mus musculus. A digest of the protocol: as §4
For experiment [28], the system named is L1210. Briefly: Compound level in L1210 cells after 48 hours of incubation at initial concentration of 70 uM is expressed as nmol/10e6 cells. Type of experiment: functional, Mus musculus. The gist of the method:
as §3

Experiment [29] relates to L1210. Briefly: Compound was evaluated for its impact on spermine levels after 48 hr at concentration 1 uM. The format is functional, Mus musculus. A digest of the protocol: as §4
For experiment [30], the system named is L1210. Briefly: Compound level in L1210 cells after 48 hours of incubation at initial concentration of 5 uM is expressed as nmol/10e6 cells. Type of experiment: functional, Mus musculus. The gist of the method: as §3
The subject of experiment [31] is L1210. Briefly: Compound was evaluated for its impact on putrescine (Put) levels after 48 hr at concentration 1 uM. The format is functional, Mus musculus. The gist of the method: as §1
Experiment [32] deals with L1210. Briefly: Compound was evaluated for its impact on putrescine (Put) levels after 48 hr at concentration 5 uM. The format is functional, Mus musculus. The gist of the method: as §1
Experiment [33] deals with L1210. Briefly: Compound was evaluated for its impact on spermine levels after 48 hr at concentration 5 uM. The format is functional, Mus musculus. A digest of the protocol:
as §4

In experiment [34] the test system is L1210. Briefly: Compound was evaluated for its impact on spermidine levels after 48 hr at concentration 1 uM. The format is functional, Mus musculus. A digest of the protocol: as §1
Experiment [35] concerns the target T1, Ornithine decarboxylase (Mus musculus). In words: Effect of compound on ornithine decarboxylase (ODC) activity expressed as percent of untreated control for ODC (1 uM at 4 h(or 48h)). A digest of the protocol:
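L1210 cells exposed to 1 μM analogue for 4 h, or for 48 h in some cases. ODC activity measured as 14CO2 released from [14C]carboxyl-labeled L-ornithine and expressed as % of untreated control.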

Experiment [36] relates to L1210. In words: Compound was evaluated for its impact on spermidine levels after 48 hr at concentration 5 uM. The format is functional, Mus musculus. A digest of the protocol: as §1
Experiment [37] relates to L1210. In words: Compound level in L1210 cells after 48 hours of incubation at initial concentration of 1 uM is expressed as nmol/10e6 cells. The format is functional, Mus musculus. A digest of the protocol:
as §3

Chain of Spermidine/spermine N(1)-acetyltransferase (SAT) (Mus musculus) (P48026 whole entry, looked up): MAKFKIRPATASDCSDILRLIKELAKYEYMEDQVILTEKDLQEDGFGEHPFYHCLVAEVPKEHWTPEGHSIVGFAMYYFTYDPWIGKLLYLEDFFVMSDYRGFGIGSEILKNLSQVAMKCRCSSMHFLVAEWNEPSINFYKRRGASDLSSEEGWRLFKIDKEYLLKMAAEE
Chain of Spermidine/spermine N(1)-acetyltransferase (SAT) (Mus musculus) (Q6P8J2 whole entry, looked up): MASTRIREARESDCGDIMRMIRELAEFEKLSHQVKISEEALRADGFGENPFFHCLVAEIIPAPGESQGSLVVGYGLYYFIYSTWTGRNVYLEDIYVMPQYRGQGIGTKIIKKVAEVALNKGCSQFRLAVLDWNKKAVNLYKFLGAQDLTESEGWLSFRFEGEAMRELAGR

Turning to `CCNCCCNCCCCNCCCNCC` [BIS(ETHYL)SPERMINE], the Activity in [1] worked out at 3%; in the experiment on L1210 [5], 0.4; in [7], 460%; in the experiment on L1210 [10], 1.13; in [11], 28%. The Polyamine is reported as 0% with L1210 [2]; 0% in the experiment on L1210 [3]; 0% with L1210 [6]; 0% in the experiment on L1210 [9]; 14% with L1210 [12]; 12% in the experiment with L1210 [14]. Besides, the IC50 (commonly the midpoint of a concentration-inhibition curve) in the experiment on L1210 [4] is 30 µM; in the experiment with L1210 [13] it was 0.18 µM. The Ki (usually the dissociation constant of the complex between target and ligand, obtained from inhibition or displacement) with L1210 [8] was determined as 1.6 µM.

Turning to `CC(C)NCCCCNCCCCNCCCCNC(C)C`, the Activity was 90% in [1], 130% in experiment [7] and 78% in experiment [11]. For the same molecule, the IC50 was 20 µM in the experiment with L1210 [4] and 0.06 µM in the experiment on L1210 [13]. Moreover, the Polyamine is 17% in the experiment with L1210 [15]; 0% in the experiment on L1210 [16]; 7% in the experiment on L1210 [17]; 67% in the experiment on L1210 [18]; 0% in the experiment on L1210 [19]; 83% with L1210 [20]. For the same molecule, in the experiment on L1210 [8], the Ki is 8.1 µM.

As to `CCNCCCCNCCCCNCCCCN`, the Activity in [1] stood at 3%; in [7] it was 110%; in experiment [11], 41%; in the experiment with L1210 [25], 2.99; with L1210 [28], 3.22. The Polyamine with L1210 [21] is 0%; with L1210 [22], 0%; with L1210 [23] it was 0%; in the experiment on L1210 [24] it was 26%; in the experiment with L1210 [26], 0%; with L1210 [27], 26%. Moreover, the values for the IC50 with L1210 [4] and in the experiment on L1210 [13] were 14 µM and 0.17 µM, respectively. This molecule also showed a Ki in the experiment on L1210 [8] of 1.1 µM.

On to `CCNCCCCNCCCNCCCCNCC`, for which the half-inhibitory concentration (IC50) with L1210 [4] is 1 µM; in the experiment on L1210 [13], 0.18 µM. Moreover, the Polyamine in the experiment on L1210 [29] is given as 52%; in the experiment on L1210 [31] it was 81%; in the experiment on L1210 [32], 0%; in the experiment on L1210 [33], 27%; in the experiment on L1210 [34], 41%; with L1210 [36] it was 0%. For the same molecule, the Activity in [7] amounted to 120%; in the experiment on L1210 [30] it was 1.5; in [11], 28%; in [35] it was 5%; in the experiment on L1210 [37], 0.76. Further, the Ki in the experiment on L1210 [8] is 4 µM.
